Data on twelve compounds can be found in ChEMBL document CHEMBL1135749, “Stereoselective synthesis and antiviral activity of D-2',3'-didehydro-2',3'-dideoxy-2'-fluoro-4'-thionucleosides” (J Med Chem, 2002).

Data set [1] in a line: In vitro cytotoxicity against human peripheral blood mononuclear (PBM) cells. Format: cell-based. The method, boiled down: (§1)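 Uninfected log-phase cells seeded on 10-fold serial drug dilutions: Vero at 5 × 10³, CEM at 2.5 × 10³, and PHA-stimulated PBM at 5 × 10⁴ cells/well. Incubated at 37 °C in 5% CO₂ for 3 days (Vero), 4 days (CEM) or 5 days (PBM). MTT added overnight, then solubilized and read at 570 nm. IC50 by the median effect method.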

Data set [2] in a line: Anti-viral activity against HIV-1 in human PBM cells. It counts as functional, cell-based. The following applies: PBMC. In a few lines: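 PHA-stimulated (2-3 days) human PBM cells from healthy seronegative donors, infected in bulk for 1 h with HIV-1 LAI (100 TCID50/1 × 10⁷ cells flask or 200 TCID50/6 × 10⁵ cells/well). Cells then placed on 10-fold serial compound dilutions in RPMI-1640 with IL-2, 5 days at 37 °C. Supernatant RT activity measured by ³H-TTP incorporation on poly(rA)·oligo(dT). EC50 obtained by the median effect method.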

A further data set deals with CCRF-CEM. The data set can be described thus: Cytotoxicity against CEM cells. It counts as cell-based. Conditions: Homo sapiens. In a few lines: as §1
Another data set relates to Vero. The data set can be described thus: Cytotoxicity against Vero cells. Format: cell-based. The following applies: Chlorocebus sabaeus. In a few lines:
as §1

For data set [3], the target named is Adenosine deaminase (Bos taurus) (UniProt P56658). Kind of data set: Half life value of the compound.
Data set [4] is described as follows: Antiviral activity against HIV-1xxBRU […] strain in human PBM cells. Format: functional. Conditions: PBMC. In a few lines:
(§2)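 Molecular infectious clones HIV-1 xxBru and HIV-1 M184Vpitt used in PHA-stimulated human PBM cells. Bulk 1 h infection at 100 TCID50/1 × 10⁷ cells (flask) or 200 TCID50/6 × 10⁵ cells/well. Cells then exposed to 10-fold serial compound dilutions for 5 days at 37 °C. Read-out was pelleted-virus RT activity with ³H-TTP. EC50 by the median effect method.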

A short description of data set [5]: Antiviral activity against (HIV-1M184V) mutant strain in human PBM cells. The following applies: PBMC. It counts as functional. The method, boiled down:
as §2

In general, IC50 refers to the point on the concentration scale where inhibition reaches its midpoint. Read a low IC50 as inhibition by little substance. What is called EC50 is the concentration giving half of the maximal effect. On to `O=c1nc(O)ccn1[C@@H]1S[C@H](CO)C=C1F`, for which the IC50 (in data set [1]; in the data set with CCRF-CEM; with Vero) was > 100 µM each time. Besides, the concentration giving a half-maximal response (EC50) in data set [2] was > 100 µM.
The half-life is how long it takes for the measured level to halve. Read a low half-life as fast loss. Consider `Nc1ncnc2c1ncn2[C@@H]1O[C@H](CO)[C@@H](O)[C@H]1O` [ADENOSINE], for which the half-life in data set [3] is 0.5 min.
On to `O=c1[nH]cnc2c1ncn2[C@@H]1S[C@H](CO)C=C1F`, for which the half-inhibitory concentration (IC50) (in data set [1]; with CCRF-CEM; with Vero) was > 100 µM throughout. The same compound registered an EC50 in data set [2] of 43.6 µM.
By EC90 is commonly meant the concentration needed for an effect of 90%. A higher EC90 goes with a need for much substance. Regarding `Nc1ccn([C@@H]2S[C@H](CO)C=C2F)c(=O)n1`, the 50% inhibitory concentration (IC50) (in data set [1]; in the data set with CCRF-CEM; in the data set with Vero) was > 100 µM throughout. In addition, the EC90 in data set [4] is 5 µM; in data set [5], 125 µM. This compound also came in with a concentration giving a half-maximal response (EC50) in data set [2] of 1.3 µM.
Turning to `Cc1cn([C@@H]2S[C@H](CO)C=C2F)c(=O)nc1O`, the values for the IC50 (in data set [1]; with CCRF-CEM; in the data set on Vero) were > 100 µM, > 100 µM and 53 µM, respectively. Also, the midpoint of the response in data set [2], the EC50, lay at 92.3 µM.
As for `Nc1ccn([C@@H]2CS[C@H](CO)O2)c(=O)n1` [LAMIVUDINE], the EC90 in data set [4] turned out to be 0.08 µM; in data set [5], 535 µM.
`Nc1ncnc2c1ncn2[C@@H]1O[C@H](CO)C=C1F` gave a half-life in data set [3] of 42 min.
As for `Cc1cn([C@H]2C[C@H](N=[N+]=[N-])[C@@H](CO)O2)c(=O)[nH]c1=O` [ZIDOVUDINE], the half-inhibitory concentration (IC50) in data set [1] was > 100 µM. For the same compound, the EC90 in data set [4] turned out to be 0.01 µM; in data set [5], 0.003 µM. A half-maximal response in data set [2] (EC50) required 0.004 µM.
On to `Nc1nc(F)nc2c1ncn2[C@@H]1S[C@H](CO)C=C1F`, for which the IC50 came out at 1.5 µM in data set [1], 1.1 µM with CCRF-CEM and 7.6 µM in the data set with Vero. In addition, the EC50 in data set [2] amounted to 1.2 µM.
`Nc1nc2c(ncn2[C@@H]2S[C@H](CO)C=C2F)c(=O)[nH]1`: the IC50 (in data set [1]; in the data set with CCRF-CEM; in the data set with Vero) was > 100 µM each time. The compound further came in with an EC50 in data set [2] of 80.5 µM.
In turn, `Nc1ncnc2c1ncn2[C@@H]1S[C@H](CO)C=C1F` registered a half-life in data set [3] of 33 min. The IC50 (in data set [1]; with CCRF-CEM; in the data set on Vero) was > 100 µM each time. Further, a half-maximal effect in data set [2] (EC50) was put at 8.1 µM.
For `Nc1nc(=O)n([C@@H]2S[C@H](CO)C=C2F)cc1F`, the IC50 (in data set [1]; in the data set on CCRF-CEM; in the data set on Vero) was > 100 µM throughout. The same compound had an EC50 in data set [2] of 11.6 µM.
